Laboratory results as given in ChEMBL document CHEMBL3745600, “2-Amino-thiophene derivatives present antileishmanial activity mediated by apoptosis and immunomodulation in vitro” (Eur J Med Chem, 2015).
Converted amounts (≈) assume the structure as drawn. The source made the active and inactive calls. The calls are words filed in the database; no cut-off is given here.

Legend:
[1] = Selectivity index, ratio of HC50 for human RBC to IC50 for axenic amastigotes of Leishmania amazonensis IFLA/BR/67/PH8
Outline: (§1)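 Promastigote values came from haemocytometer counts after 72 h at 25°C. Axenic amastigote values came from MTT readings after 24 h at 32°C, using amastigotes differentiated at pH 4.6. All 50% values were obtained by probit regression.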

Leishmania amazonensis [2] = assay: Antileishmanial activity against promastigotes of Leishmania amazonensis IFLA/BR/67/PH8 after 72 hrs by Neubauer haemocytometer counting; settings: IFLA/BR/67/PH8, 72 h
[3] = Selectivity index, ratio of CC50 for Swiss mouse peritoneal macrophages to IC50 for promastigotes of Leishmania amazonensis IFLA/BR/67/PH8; format: functional; outline: as §1
[4] = Toxicity in human RBC assessed as induction of hemolytic activity after 1 hr by spectrometer analysis; format: cell-based, Erythrocyte; settings: red blood cells (RBC)
Outline: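 A 5% suspension of human erythrocytes in PBS was mixed 4:1 with serial compound dilutions and incubated 1 h at 37°C. The reaction was stopped with PBS (pH 7.2) and spun 10 min at 1000 x g, and supernatant absorbance was read at 540 nm. Haemolysis was expressed relative to a drug-free blank and to water-induced total lysis. HC50 was obtained by probit regression.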

[5] = Cytotoxicity against Swiss mouse peritoneal macrophages after 24 hrs by MTT assay; format: cell-based, Peritoneal macrophage cell
Outline: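 Macrophages were collected from Swiss mice 5 days after thioglycollate (3%) elicitation. About 1 x 10^6 cells per well were incubated in RPMI 1640 with 10% heat-inactivated FBS and compound for 24 h at 37°C, 5% CO₂. MTT was added for 4 h, followed by 10% SDS, and absorbance was read at 540 nm. CC50 was obtained by probit regression.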

[6] = Selectivity index, ratio of CC50 for Swiss mouse peritoneal macrophages to EC50 for axenic amastigotes of Leishmania amazonensis IFLA/BR/67/PH8; outline: as §1
Leishmania amazonensis [7] = assay: Antileishmanial activity against axenic amastigotes of Leishmania amazonensis IFLA/BR/67/PH8 after 24 hrs by MTT assay; settings: IFLA/BR/67/PH8, 24 h
[8] = Selectivity index, ratio of HC50 for human RBC to IC50 for promastigotes of Leishmania amazonensis IFLA/BR/67/PH8; outline: as §1
Leishmania amazonensis [9] = assay: Antileishmanial activity against promastigotes of Leishmania amazonensis IFLA/BR/67/PH8 assessed as viable cells using Annexin-V staining at IC50 after 4 hrs by flow cytometry (reference value: 77%); format: functional
Leishmania amazonensis [10] = assay: Antileishmanial activity against promastigotes of Leishmania amazonensis IFLA/BR/67/PH8 assessed as induction of early apoptosis using Annexin-V staining at 4 times IC50 after 4 hrs by flow cytometry (reference value: 8.3%); format: functional
Leishmania amazonensis [11] = assay: Antileishmanial activity against promastigotes of Leishmania amazonensis IFLA/BR/67/PH8 assessed as induction of necrosis using Annexin-V-FITC/PI staining at IC50 after 4 hrs by flow cytometry (reference value: 2.6%); format: functional
Leishmania amazonensis [12] = assay: Antileishmanial activity against axenic amastigotes of Leishmania amazonensis IFLA/BR/67/PH8 infected in Swiss mouse peritoneal macrophages assessed as reduction of survival rate after 24 hrs by light microscopy analysis; format: functional, organism-based
Outline: (§2)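 Peritoneal macrophages were plated on glass coverslips at 1 x 10^6 cells/mL in supplemented RPMI 1640 and allowed to adhere for 2 h at 34°C, 5% CO₂. They were infected for 3 h with stationary-phase promastigotes at 10 parasites per macrophage, washed with PBS, then exposed to compound for 24 or 72 h. Coverslips were fixed and Panoptic-stained, and 300 macrophages per coverslip were counted by light microscopy. EC50 was derived by probit regression.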

Leishmania amazonensis [13] = assay: Antileishmanial activity against promastigotes of Leishmania amazonensis IFLA/BR/67/PH8 assessed as induction of late apoptosis using Annexin-V/PI staining at 4 times IC50 after 4 hrs by flow cytometry (reference value: 12.05%); format: functional
Leishmania amazonensis [14] = assay: Antileishmanial activity against promastigotes of Leishmania amazonensis IFLA/BR/67/PH8 assessed as induction of necrosis using Annexin-V-FITC/PI staining at 2 times IC50 after 4 hrs by flow cytometry (reference value: 2.6%); format: functional
Leishmania amazonensis [15] = assay: Antileishmanial activity against promastigotes of Leishmania amazonensis IFLA/BR/67/PH8 assessed as viable cells using Annexin-V staining at 4 times IC50 after 4 hrs by flow cytometry (reference value: 77%); format: functional
[16] = tested on: Peritoneal macrophage cell; assay: Immunomodulatory activity in Swiss mouse peritoneal macrophages infected with promastigotes form of Leishmania amazonensis IFLA/BR/67/PH8 assessed as increase of IL-10 production at 6.25 to 25 uM after 72 hrs by sandwich ELISA; format: functional, cell-based
Outline: (§3)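 Supernatants came from infected macrophages treated for 72 h at 37°C, 5% CO₂. TNF-α, IL-12 and IL-10 were measured by sandwich ELISA at 450 nm against murine recombinant cytokine standards. NO was estimated as nitrite by the Griess reaction at 540 nm against a sodium nitrite standard. LPS (10 mg/L) served as positive control. Three experiments were run in triplicate.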

Leishmania amazonensis [17] = assay: Antileishmanial activity against promastigotes of Leishmania amazonensis IFLA/BR/67/PH8 assessed as induction of early apoptosis using Annexin-V staining at 2 times IC50 after 4 hrs by flow cytometry (reference value: 8.3%); format: functional
[18] = tested on: Peritoneal macrophage cell; assay: Immunomodulatory activity in Swiss mouse peritoneal macrophages infected with promastigotes form of Leishmania amazonensis IFLA/BR/67/PH8 assessed as increase of IL-12 production at 6.25 to 25 uM after 72 hrs by sandwich ELISA; format: functional, cell-based; outline: as §3
Leishmania amazonensis [19] = assay: Antileishmanial activity against axenic amastigotes of Leishmania amazonensis IFLA/BR/67/PH8 infected in Swiss mouse peritoneal macrophages assessed as reduction of survival rate after 72 hrs by light microscopy analysis; format: functional, organism-based; outline: as §2
Leishmania amazonensis [20] = assay: Antileishmanial activity against promastigotes of Leishmania amazonensis IFLA/BR/67/PH8 assessed as induction of late apoptosis using Annexin-V/PI staining at IC50 after 4 hrs by flow cytometry (reference value: 12.05%); format: functional
[21] = tested on: Peritoneal macrophage cell; assay: Immunomodulatory activity in Swiss mouse peritoneal macrophages infected with promastigotes form of Leishmania amazonensis IFLA/BR/67/PH8 assessed as increase of TNFalpha production at 6.25 to 25 uM after 72 hrs by sandwich ELISA; format: functional, cell-based; outline: as §3
Leishmania amazonensis [22] = assay: Antileishmanial activity against promastigotes of Leishmania amazonensis IFLA/BR/67/PH8 assessed as induction of late apoptosis using Annexin-V/PI staining at 2 times IC50 after 4 hrs by flow cytometry (reference value: 12.05%); format: functional
Leishmania amazonensis [23] = assay: Antileishmanial activity against promastigotes of Leishmania amazonensis IFLA/BR/67/PH8 assessed as induction of early apoptosis using Annexin-V staining at IC50 after 4 hrs by flow cytometry (reference value: 8.3%); format: functional
Leishmania amazonensis [24] = assay: Antileishmanial activity against promastigotes of Leishmania amazonensis IFLA/BR/67/PH8 assessed as induction of necrosis using Annexin-V-FITC/PI staining at 4 times IC50 after 4 hrs by flow cytometry (reference value: 2.6%); format: functional
Leishmania amazonensis [25] = assay: Antileishmanial activity against promastigotes of Leishmania amazonensis IFLA/BR/67/PH8 assessed as induction of DNA fragmentation at 1 to 4 times IC50 after 24 hrs by agarose gel electrophoresis; format: functional, organism-based
Outline: (§4)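 Genomic DNA was extracted with phenol/chloroform and run on agarose with GelRed (1:500) for 1 h at […]. Fragmentation was viewed under UV as a qualitative read-out.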

Leishmania amazonensis [26] = assay: Antileishmanial activity against promastigotes of Leishmania amazonensis IFLA/BR/67/PH8 assessed as viable cells using Annexin-V staining at 2 times IC50 after 4 hrs by flow cytometry (reference value: 77%); format: functional
Leishmania amazonensis [27] = assay: Antileishmanial activity against promastigotes of Leishmania amazonensis IFLA/BR/67/PH8 assessed as induction of DNA fragmentation at IC50 after 24 hrs by agarose gel electrophoresis; format: functional, organism-based; outline: as §4

Structure (SMILES)	Selectivity Index [1]	IC50 (Leishmania amazonensis [2]) [µM]	Ratio CC50/IC50 [3]	HC50 at 1 h [4] [µM]	CC50 at 24 h [5] [µM]	Ratio CC50/EC50 [6]	EC50 (Leishmania amazonensis [7]) [µM]	Selectivity Index [8]	other results
COc1ccc(Br)c(/C=N/c2sc3c(c2C#N)CCCC3)c1	> 4.78	88	2.4	> 800	211	1.26	167	> 9.1	
N#Cc1c(/N=C/c2cccs2)sc2c1CCC2	> 3.79	139	3.87	> 800	540	2.56	211	> 5.73	
N#Cc1c(/N=C/c2ccccc2)sc2c1CCCC2	5.4	61.5	2.29	682	141	1.13	124	11.1	
N#Cc1c(/N=C/c2cc3cc(Br)ccc3[nH]2)sc2c1CCCCC2	> 39.8	3.65	8.77	> 800	32	1.59	20.1	> 219	Activity (Leishmania amazonensis [9]): 79.9%; Activity (Leishmania amazonensis [10]): 4.3%; Activity (Leishmania amazonensis [11]): 6.1%; Activity (Leishmania amazonensis [12]): Dose-dependent effect; Activity (Leishmania amazonensis [13]): 27.1%; Activity (Leishmania amazonensis [14]): 22.7%; Activity (Leishmania amazonensis [15]): 15.3%; Activity [16]: inactive; Activity (Leishmania amazonensis [17]): 5.6%; Activity [18]: Active; Activity (Leishmania amazonensis [19]): Dose-dependent effect; Activity (Leishmania amazonensis [20]): 9.06%; Activity [21]: Active; Activity (Leishmania amazonensis [22]): 27.3%; Activity (Leishmania amazonensis [23]): 4.8%; Activity (Leishmania amazonensis [24]): 53.2%; Activity (Leishmania amazonensis [25]): Active; Activity (Leishmania amazonensis [26]): 44.3%
N#Cc1c(/N=C/c2ccc3ncccc3c2)sc2c1CCCCC2	5.41	165	2.66	716	438	3.31	132	4.35	
N#Cc1c(/N=C/c2ccc3ncccc3c2)sc2c1CCC2	6	49.1	3.99	625	196	1.9	103	12.7	
N#Cc1c(/N=C/c2cccs2)sc2c1CCCCC2	> 4.16	189	3.81	> 800	722	3.75	192	> 4.22	
N#Cc1c(/N=C/c2ccc([N+](=O)[O-])cc2)sc2c1CCCC2	> 3.76	187	1.22	> 800	229	1.07	213	> 4.27	
C[C@@H]1[C@H](O)[C@@H](C)/C=C/C=C/C=C/C=C/C=C/C=C/C=C/[C@H](O[C@@H]2O[C@H](C)[C@@H](O)[C@H](N)[C@@H]2O)C[C@@H]2O[C@](O)(C[C@@H](O)C[C@@H](O)[C@H](O)CC[C@@H](O)C[C@@H](O)CC(=O)O[C@H]1C)C[C@H](O)[C@H]2C(=O)O [AMPHOTERICIN B]	50.4	0.17	1.05	11.6	0.18	0.78	0.23	68.2	Activity (Leishmania amazonensis [9]): 67.2%; Activity (Leishmania amazonensis [10]): 10.3%; Activity (Leishmania amazonensis [11]): 2.8%; Activity (Leishmania amazonensis [13]): 42.2%; Activity (Leishmania amazonensis [14]): 5.2%; Activity (Leishmania amazonensis [15]): 38.8%; Activity (Leishmania amazonensis [17]): 10.4%; EC50 (Leishmania amazonensis [19]; IFLA/BR/67/PH8, 72 h): 169 µg/mL (≈ 183 µM); Activity (Leishmania amazonensis [20]): 23.8%; Activity (Leishmania amazonensis [22]): 38.8%; Activity (Leishmania amazonensis [27]): Active; Activity (Leishmania amazonensis [23]): 6%; Activity (Leishmania amazonensis [24]): 8.6%; Activity (Leishmania amazonensis [26]): 45.5%
